From ChEMBL document CHEMBL4513216, “Probing the Open Global Health Chemical Diversity Library for Multistage-Active Starting Points for Next-Generation Antimalarials” (ACS Infect Dis, 2020) come the findings set out here.

Molecules are shown by their SMILES.

This series in a line: Toxicity liver stage against HepG2, at 10uM. It is filed as cell-based. Further details: test concentration 10 uM, cell line HepG2-A16-CD81EGFP. The settings on record: human, HepG2-A16-CD81EGFP cells; read-out: INHIBITION
The gist of the method: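 Uninfected HepG2-A16-CD81EGFP cells, 3 × 10^3 per well, 1536-well, plated on prespotted compound at 10 μM final, parasite-free screening media added to match infected plates; puromycin 10 μM positive, DMSO 0.5% negative; run in parallel with 48 h PbLuc assay at 37 °C, 5% CO2; viability by CellTiter-Glo luminescence, normalized to controls.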
Consider `CN(Cc1cc(C2CC2)[nH]n1)C(=O)c1cnn2ccn(C)c12`, for which the cytotoxicity at 10 µM is -3.67%.

With `CCc1cc(C(=O)N[C@@H]2CC[C@@H](N3CCOCC3)[C@@H]2O)no1`, the cytotoxicity at 10 µM was 37.5%.

For `CN(C)c1nc2c(c(NCc3nnc4n3CCCCC4)n1)CCNC2`, the cytotoxicity at 10 µM is -1.37%.

In the case of `COc1cc(CN(C)C(=O)NC2CC2)ccc1SC`, the cytotoxicity at 10 µM was -8.01%.

As for `N#CCCN(Cc1cccnc1)C(=O)c1cccc(-n2cnnn2)c1`, the cytotoxicity at 10 µM came to 2.99%.

With `CC(NC(=O)N1CCN(c2ccc(Cl)cc2)CC1)C(=O)N1CCSCC1` (stereo unspecified), the cytotoxicity at 10 µM was 25.4%.

Turning to `O=C(c1cccc(CNCC2CNc3ccnn3C2)c1)N1CCCC1` (stereo unspecified), the cytotoxicity at 10 µM was found to be 6.26%.

For the compound `CCn1c(CNCC2CCCN2c2cccnn2)nc2ccccc21` (stereo unspecified), the cytotoxicity at 10 µM was -10.2%.

In the case of `OCCN1CCC(CNCc2ccc(N3CCCCC3)cc2)CC1`, the cytotoxicity at 10 µM is -3%.

`COc1ccc(OCCN(C)C(=O)c2ccc(OC)cc2O)cc1`: the cytotoxicity at 10 µM is -143%.

`CC(C)C1CN(S(=O)(=O)Cc2cccc(C#N)c2)CCS1` (stereo unspecified): the cytotoxicity at 10 µM is 2.66%.

Turning to `Cc1noc(C)c1CN1C[C@@H](N(C)Cc2ccco2)[C@H]2OCCC[C@H]21`, the cytotoxicity at 10 µM was -70.9%.

Regarding `Cn1ccnc(Sc2cccc(C#N)c2)c1=O`, the cytotoxicity at 10 µM was 4.64%.

For `CCn1cc(NC(=O)C(C)n2ncc(Cl)c2C)c(C(=O)NC)n1` (stereo unspecified), the cytotoxicity at 10 µM is 9.51%.

As to `Cc1nccc([C@H]2C[C@@H]3CCN(Cc4ccco4)C[C@H]3O2)n1`, the cytotoxicity at 10 µM was -1.03%.

Turning to `CCCc1ccc(CN2CCC3(CCC(=O)N(C(C)C(=O)O)C3)CC2)o1` (stereo unspecified), the cytotoxicity at 10 µM is -2.69%.

Consider `CCn1nnnc1-c1cccc(NC(=O)CCc2cnn(C)c2)c1`, for which the cytotoxicity at 10 µM is -6.19%.

As to `CCCc1ccc(C(=O)N2CCc3c(nc(C)nc3N(C)C)C2)cc1`, the cytotoxicity at 10 µM is -1.34%.

Consider `Cn1nc(C2CNCCO2)cc1CCOc1cccc(C(F)(F)F)c1` (stereo unspecified), for which the cytotoxicity at 10 µM is -1.02%.

For `Cc1cccc(CN2CCCC(O)(CNCCc3c[nH]cn3)C2=O)c1` (stereo unspecified), the cytotoxicity at 10 µM stood at 1.31%.

For `O=C(NC1CCC2(CCC(=O)N2CC2CC2)CC1)c1cnccn1` (stereo unspecified), the cytotoxicity at 10 µM amounted to 0.729%.

As for `Cc1ccc(NC(=O)C2=CN=S=N2)cc1`, the cytotoxicity at 10 µM amounted to 3.51%.

Consider `N#CC1(C(=O)N2CCN(c3nccs3)CC2)CCCCC1`, for which the cytotoxicity at 10 µM was -8.24%.

For the compound `Cc1nc(C)c(CNC(=O)N2CCN(c3ccc(Cl)cn3)CC2)s1`, the cytotoxicity at 10 µM came out at 55.8%.

As for `CNC(=O)CC1CCN(C(=O)NCc2coc3ccccc23)CC1`, the cytotoxicity at 10 µM was -11.4%.

In the case of `CC1CCN(c2cc(NC(=O)C3CC3)ncn2)CC1`, the cytotoxicity at 10 µM was -8.67%.

Consider `CC(C)c1n[nH]c(C(=O)Nc2ccncc2)c1Br`, for which the cytotoxicity at 10 µM came to 12.6%.

Consider `CN(Cc1ccc(O)cc1)C(=O)NC1CCCN(c2ncccn2)C1` (stereo unspecified), for which the cytotoxicity at 10 µM was -9.63%.

Consider `Cc1c(Br)cc2c(c1C)OCC(N(C)C)C2=O` (stereo unspecified), for which the cytotoxicity at 10 µM was -13.1%.

Regarding `COc1ccc(CN2CCn3c(CO)nnc3C2)cc1CN1CCCC1`, the cytotoxicity at 10 µM is -24.5%.

With `Cc1nc(CNC(=O)CC2C(=O)NCCN2Cc2ccccc2C)n[nH]1` (stereo unspecified), the cytotoxicity at 10 µM is -7.21%.

With `O=C(CCc1cccc(C2CCNCC2)n1)N1CCCCC1`, the cytotoxicity at 10 µM is -4.78%.

In the case of `CC(C)c1noc(CCC(=O)NCC2CCS(=O)(=O)C2)n1` (stereo unspecified), the cytotoxicity at 10 µM stood at 5.7%.

On to `Cc1nc(C2CCCN2CCC(=O)N2CCc3ccccc32)no1` (stereo unspecified), for which the cytotoxicity at 10 µM was -1.07%.

Turning to `COCCNC(=O)CN(C)CCn1nc2ccccn2c1=O`, the cytotoxicity at 10 µM was -156%.

Consider `CC(CNCc1ccc(Cl)cc1)Oc1ccccn1` (stereo unspecified), for which the cytotoxicity at 10 µM is 5.01%.

Regarding `Cn1cnnc1C1CCCN(C(=O)NCCc2ccccc2F)C1` (stereo unspecified), the cytotoxicity at 10 µM is -1.88%.

As for `CO[C@H]1CC[C@H]2[C@H]1OCCN2C(=O)CCOc1ccccc1`, the cytotoxicity at 10 µM was -95%.

For the compound `O=C(NCc1cc[nH]n1)NCC(O)c1ccccc1F` (stereo unspecified), the cytotoxicity at 10 µM was -17.1%.

Take `COCCNC(=O)Cn1cc2c(n1)c(C)nn2C`: the cytotoxicity at 10 µM amounted to 4.6%.

Take `COc1cccc(CN2CCN(c3ccc4nncn4n3)C(C)C2)c1` (stereo unspecified): the cytotoxicity at 10 µM was 38.3%.

Take `CCN(CC)S(=O)(=O)c1cc(NC(=O)CCc2cscn2)ccc1C`: the cytotoxicity at 10 µM was -0.25%.

Consider `CC(C)N1CCCC1c1cc(CO)[nH]n1` (stereo unspecified), for which the cytotoxicity at 10 µM was 6%.

As to `CC(NC(=O)N1CCN(c2cccs2)CC1)c1ccc(C#N)cc1` (stereo unspecified), the cytotoxicity at 10 µM turned out to be 11.4%.

Consider `CC(C)CN(C(=O)COc1ccc(C(N)=O)cc1)C1CCN(C)CC1`, for which the cytotoxicity at 10 µM was -3.24%.

As to `Cc1nc[nH]c1CN(Cc1ccc(F)cc1)C1CC(C)(C)NC(C)(C)C1`, the cytotoxicity at 10 µM stood at 0.92%.

In the case of `O=C(Cc1ccccc1O)Nc1ccc(N2CCCC2)nc1`, the cytotoxicity at 10 µM stood at 9.31%.

For `Cc1ccc2c(c1)CCCN2C(=O)c1cncc(Br)c1`, the cytotoxicity at 10 µM was -8.79%.

Take `CCOCCC1(CNC(=O)c2ccc(C)nc2)CCCC1`: the cytotoxicity at 10 µM is 7.25%.

For the compound `O=C(c1cc(F)ccc1F)C1CCN(C(=O)c2ccccn2)CC1`, the cytotoxicity at 10 µM was determined as 2.6%.

Take `COc1cccc(OCCN2CC[C@@](O)(C3CCOCC3)[C@H](C)C2)c1`: the cytotoxicity at 10 µM was -7.03%.

As to `Cc1cccc(CN2C[C@@H]3COC[C@H](NS(C)(=O)=O)[C@@H]3C2)n1`, the cytotoxicity at 10 µM was -2.6%.

Consider `COc1cc(S(=O)(=O)N2CCc3ccc(F)cc32)cc(C(=O)O)c1OC`, for which the cytotoxicity at 10 µM came out at 7.12%.

Regarding `O=c1c(NCCc2ccc(O)cc2)c(NCc2ccco2)c1=O`, the cytotoxicity at 10 µM was -10.7%.

`Cc1cc(C)nc(C2CCN(C(=O)CO)CC2)n1`: the cytotoxicity at 10 µM was 2.53%.

`COCCN(Cc1ccccc1Cl)c1nc(CCN)nc2ccccc12`: the cytotoxicity at 10 µM was found to be 12.9%.

Take `CC(C1CCN(C(=O)c2coc(CN3CCOCC3)c2)CC1)N(C)C` (stereo unspecified): the cytotoxicity at 10 µM is -4.07%.

Regarding `CCC1CN(C(=O)c2ccc(O)cn2)CCC(=O)N1Cc1ccccc1` (stereo unspecified), the cytotoxicity at 10 µM amounted to 8.5%.

As to `CCC1CN(C(=O)c2ncccc2O)CCC(=O)N1Cc1ccccc1` (stereo unspecified), the cytotoxicity at 10 µM is 3.2%.

Turning to `O=C(O)c1cc(S(=O)(=O)N2CCOc3ccccc32)cc(Cl)c1Cl`, the cytotoxicity at 10 µM is -4.36%.

Consider `CN1CC[C@H]2[C@H](C[C@@H](Cn3cncn3)N2c2nccs2)C1`, for which the cytotoxicity at 10 µM is -144%.

In the case of `COC(CNC(=O)c1ccc(NC(C)=O)cc1)c1cccc(Cl)c1` (stereo unspecified), the cytotoxicity at 10 µM was found to be 7.72%.

On to `COc1ccc2cnn(CC(=O)NCC3CCCO3)c(=O)c2c1OC` (stereo unspecified), for which the cytotoxicity at 10 µM was found to be 4.81%.

As for `CC(NC(=O)N1CCN(c2nccs2)CC1)c1nncn1C` (stereo unspecified), the cytotoxicity at 10 µM is -13.1%.

Regarding `Cc1cccc2c(CCNC(=O)NCCC[S+](C)[O-])c[nH]c12` (stereo unspecified), the cytotoxicity at 10 µM is -25.4%.

As to `CC(C)(C)CC(=O)NCC(=O)Nc1ccn(Cc2ccncc2)n1`, the cytotoxicity at 10 µM amounted to 13.2%.

Regarding `CCS(=O)(=O)N1CCCC2(CCCN2Cc2cccc(F)c2)C1` (stereo unspecified), the cytotoxicity at 10 µM was -141%.

As for `CCCOc1ccc(C(=O)N[C@@H]2CCNC[C@H]2O)cc1Cl`, the cytotoxicity at 10 µM is -10.4%.

As to `Cc1nc(C)n(CC2CN(CC(=O)Nc3cccnc3)CCO2)n1` (stereo unspecified), the cytotoxicity at 10 µM was -12%.

In the case of `CCCn1nccc1NC(=O)c1ccc(Cl)c(N2CCNC2=O)c1`, the cytotoxicity at 10 µM is -5.07%.

Consider `CC(C)(C)C(=O)N1CCC(n2cc(C3(O)CCCC3)nn2)CC1`, for which the cytotoxicity at 10 µM came out at 3.15%.
